esBAF inh: Bmi1 luciferase reporter increase in mESCs, primary screen, esBAF inhibitor project, mouse ES cells, Bmi1 luciferase knock-in, single point | 24 h; 100% = twice the neutral-well signal | reporter increase, % at 12.5 µM | 2% of 350,000 active | AID 602393, 2012; in the data active means activation above about 40%; inconclusive means no clear call, values can overlap the other calls;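 further: 0% = median of the plate's neutral control wells and 100% = double that signal; a rise in the Bmi1 reporter signal indicates esBAF inhibition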
NSD2 inh: NSD2 histone methyltransferase inhibitors, primary screen, biochemical, AlphaScreen, single concentration, set 2. Histone-lysine N-methyltransferase NSD2 (Homo sapiens), O96028. NSD2 peptide methylation, 120 min. inhibition, % at 12.5 µM. 0.54% of 310,000 active; in the data active means inhibition above about 50%
Xi reactivation: activators of inactive X chromosome reactivation, primary screen, imaging, XiGFP fibroblasts, GFP high-content imaging, set 2; XiGFP mouse fibroblasts, % GFP-positive cells imaging, 3 d; cells co-treated with 5-aza-dC sensitizer; scaled so ellipticine positive control = 100%; activation, % at 7.58 µM; 0.055% of 360,000 active; AID 743238, 2013;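 active means mean normalized replicate activation at least 10% and every replicate at or above 10%; inconclusive means only one of the two criteria met; inactive means mean below 10% and not all replicates reach 10%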;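 further: 0% = median of on-plate neutral control wells and 100% = ellipticine 6 µM median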
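Material: SV40-immortalized XiGFP fibroblast cells, line 68-5-11 | Buffer or medium: DMEM containing 5-aza-dC | Dosing: One concentration, pinned | Times: 3 d treatment, 15 min room-temperature fixation | Controls: Ellipticine 6 µM positive control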
Wnt bcat act: Wnt/beta-catenin pathway activators, primary screen, cell-based, plate reader, single point. Wnt/beta-catenin reporter cell assay, activator. activation, % at 9.35 µM. 1.2% of 300,000 active. AID 743398, 2014; in the data active means activation above about 30%, passing the limit was not always enough; inconclusive means no clear call, values can overlap the other calls;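 further: 0% = neutral control wells and 100% = positive control wells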
Casp6 inh: human caspase-6 inhibitors, primary screen, biochemical, VEID-R110 fluorescence, single point, set 2 | P55212 | AID 686996, 2013 | purified caspase-6, Z-VEID-R110 cleavage fluorescence | inhibition, % at 12.5 µM | 0.53% of 350,000 active;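 active means mean inhibition across replicates at least about 35%, with every replicate also reaching that limit, limit read from the data; inconclusive means only one of the two criteria met; inactive means neither criterion met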;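 further: 0% = median of neutral control wells and 100% = no fluorescence left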
Target sequence (P55212 24-179 limits assumed): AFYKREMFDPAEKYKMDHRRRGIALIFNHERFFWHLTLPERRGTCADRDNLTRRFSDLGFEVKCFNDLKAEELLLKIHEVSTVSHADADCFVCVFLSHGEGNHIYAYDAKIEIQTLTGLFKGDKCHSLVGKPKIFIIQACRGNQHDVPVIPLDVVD
Target sequence (P55212 194-293 limits assumed): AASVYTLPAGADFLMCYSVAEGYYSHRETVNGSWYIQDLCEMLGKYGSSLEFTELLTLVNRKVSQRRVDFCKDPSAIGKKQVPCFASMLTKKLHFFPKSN
MITF TRPM1 HTS: activators of MITF-driven TRPM1 promoter reporter, primary screen, cell-based, SK-MEL-5, luciferase, single point; SK-MEL-5 TRPM1-promoter luciferase, 24 h; % of positive control, neutral wells = 0; activation, % at 12.5 µM; 0.75% of 300,000 active;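 active means mean activation of at least 80% with every replicate also reaching 80%; inconclusive means mean reaches 80% but some replicate falls short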;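 further: 0% = neutral control wells and 100% = parthenolide positive control wells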
* = called active by the depositor; ? = inconclusive; . = no result shown. Compounds with a hit are over-represented: about 3% of the library has one in this group of screens.

SMILES	esBAF inh	NSD2 inh	Xi reactivation	Wnt bcat act	Casp6 inh	MITF TRPM1 HTS
CCC(=O)Nc1cccc(-c2nc3ccc(C)cc3o2)c1	39.7	-0.3	0.0	38.0*	-4.6	.
COc1cccc(/C=C/c2ccc3cccc(O)c3n2)c1OC	68.8*	2.9	0.7	53.7*	-0.8	16.7
CCC(C)N1C(=O)S/C(=C/c2ccc(N3CCOCC3)cc2C)C1=O (stereo not drawn)	.	-1.7	0.1	0.9	-6.9	90.8*
C[C@H]1CN([C@@H](C)CO)C(=O)c2cccc(NC(=O)Nc3ccc4c(c3)OCO4)c2O[C@@H]1CN(C)Cc1ccc(C(=O)Nc2ccccc2N)cc1	.	.	-0.3	.	0.1	.
CS(=O)(=O)c1ccccc1-c1csc(N2CCC(C(N)=O)CC2)n1	.	.	0.0	-2.0	0.8	.
CCNC(=O)O/N=C(\C)c1sc(-c2ccc(Cl)cc2)nc1C	43.0*	-2.3	.	7.9	.	.
CN(C)c1ccc(C(=O)OCc2ccccc2)cc1	49.6*	-3.5	.	.	.	60.4
CCn1c(SCC(=O)Nc2cc(C)on2)nc2c(c1=O)SC(C)C2 (stereo not drawn)	0.4	35.2	.	.	.	-10.2
CCOC(=O)c1c(-c2ccc(OC)cc2)oc2cc(Br)c(O)cc12	-1.7	-7.3	0.0	2.7	-2.0	9.5
CCOC(=O)c1[nH]nc(-c2c(O)cc(C)cc2O)c1-c1csc(C)n1	0.7	6.0	.	.	.	-6.6
C=C1CC(/C=C/c2cc(OC)c(OC)c(OC)c2)OC1=O (stereo not drawn)	.	.	.	.	2.7	.
O=C(Nc1ccccc1Cl)c1c(F)c(F)c(F)c(F)c1F	-9.8	-0.3	.	-11.3	.	11.4
O=C(Nc1ccc(F)cc1F)c1ccc(-n2cccn2)nc1	.	.	0.2	1.2	0.0	-3.9
O=C1C2C3C=CC(C4CC34)C2C(=O)N1/N=C/c1c[nH]c2ccccc12 (stereo not drawn)	57.1*	0.3	0.1	10.7	4.1	-0.8
CCOC(=O)c1nn(-c2ccc([N+](=O)[O-])cc2)cc1O	26.8	0.2	0.0	17.1	-0.7	41.6
CCCN(CCC)c1nc2ccccc2nc1C(C#N)C(=O)OCCOC (stereo not drawn)	-6.6	4.7	.	.	.	90.9*
COC(C(=O)N1CCC(n2nccc2NC(=O)C2CC2)CC1)c1ccccc1 (stereo not drawn)	44.4*	2.6	0.1	16.6	-1.6	46.8
N#CCc1nc(CSc2nc3ccccc3s2)cs1	61.9*	-3.9	.	.	3.0	46.1
Cn1c(NCc2ccccc2Cl)nc2ccccc21	?	.	0.0	27.8	-1.6	70.7
COc1cccc(CNC(=O)C[C@H]2C=C[C@@H](NS(=O)(=O)c3ccccc3OC)[C@@H](CO)O2)c1	.	.	0.3	.	.	.
COc1ccc2c3c(n(C)c2c1)[C@H](CO)N(Cc1ccccc1)CC31CN(C)C1	.	.	0.2	.	-1.8	.
O=C(Nc1ccccn1)c1ccccc1	26.3	1.1	0.2	26.3	-5.1	82.1*
Cc1ccnc(Nc2nc(-c3sc(C)nc3C)cs2)c1	43.0*	8.2	-0.1	1.0	-1.9	.
COc1ccc(/C=N/N2CCOCC2)cc1OCc1ccccc1	-7.7	-13.8	0.0	-4.1	-0.2	-0.9
CNc1cnc(-c2ccsc2)cn1	?	5.5	0.4	0.3	-0.7	.
SMILES	esBAF inh	NSD2 inh	Xi reactivation	Wnt bcat act	Casp6 inh	MITF TRPM1 HTS
CC(=O)Nc1cccc(Oc2ccc(-c3noc(C)n3)cc2)c1	72.2*	-0.2	.	26.7	.	56.1
COc1ccc(C#CC2=CC(=O)CC(C)(C)C2)cc1	44.9*	.	0.2	8.4	-2.5	.
O=C(C[C@H]1CC[C@H]2[C@@H](COC[C@@H](O)CN2Cc2cc(F)ccc2F)O1)NCc1ccc(F)cc1	1.0	.	0.2	.	1.3	.
Cc1ccc(NC(=O)CSc2nccn2Cc2ccco2)cc1	55.9*	2.7	0.1	20.6	-2.1	54.1
COc1ccc2c3c(n(C)c2c1)[C@H](CO)N(C(=O)Nc1ccccc1F)CC31CCN(C(=O)c2ccccc2)CC1	.	.	0.2	.	.	.
O=c1c(OC2OC(CO)C(O)C(O)C2OC2OC(CO)C(O)C(O)C2O)c(-c2ccc(O)cc2)oc2cc(O)cc(O)c12 (stereo not drawn)	-3.2	.	.	-1.8	45.7*	3.5
CC(C)(C)n1cnc2cc(NC(=O)c3ccc(Cl)cc3)ccc21	6.7	-2.6	0.0	42.7*	-3.7	.
Nc1c(C(=O)Nc2ccc(S(=O)(=O)N3CCCC3)cc2)sc2nc3cc4c(cc3cc12)CCC4	.	-1.4	63.2*	16.4	.	14.7
CCCNC(=O)N1CC2(CCN(Cc3cccnc3)CC2)c2c(n(C)c3cc(OC)ccc23)[C@H]1CO	.	.	0.3	.	1.9	.
CCCC#Cc1ccc2c(c1)[C@H]1[C@H](CCN1S(=O)(=O)c1ccc(F)cc1)[C@@H](CO)N2	.	.	0.3	.	.	.
COc1ccc(OCc2cc(C(=O)N(C)Cc3cc(C4CC4)n[nH]3)no2)c(Cl)c1	68.2*	-1.7	0.1	18.1	-0.7	90.3*
CC(=O)N(C)C[C@H]1Oc2c(NC(=O)NC(C)C)cccc2C(=O)N(C)C[C@@H]1C	.	.	0.5	.	.	.
CC(C)COC(=O)c1ccc(NC(=O)C2C3CCC(C3)C2C(=O)O)cc1 (stereo not drawn)	57.9*	-1.0	.	1.2	.	56.4
O=c1c2c3c(sc2nc2n1CCCCC2)CCCC3	50.2*	0.8	.	39.4*	.	.
Cc1ccc(C(=O)NC(=S)NCC2CCCO2)cc1 (stereo not drawn)	?	-0.2	.	.	.	?
Cc1ccccc1NC(=S)c1nc2ccccc2[nH]1	49.1*	-5.5	-0.2	-1.6	0.5	16.7
COc1ccc(-c2csc(Nc3ccccn3)n2)cc1OC	73.5*	10.7	0.1	17.4	2.7	.
Cc1ccc(C(=O)Nc2ccccc2Oc2ccccc2)o1	.	0.2	0.1	-1.2	-1.0	-4.8
C=CCNC(=O)/C=C/c1cccs1	6.0	-3.4	0.0	-1.6	-5.9	1.8
CCOC(=O)Cc1csc(NC(=O)c2ccoc2C)n1	37.4	3.0	.	.	.	22.0
NS(=O)(=O)c1cccc(-n2cnnn2)c1	0.1	-1.6	39.8*	0.1	-1.5	10.9
O=C(O)CC(=O)Nc1ccccc1	0.6	-1.4	.	.	.	-6.7
Cc1nn2cc(-c3ccc(-c4ccccc4)cc3)nc2s1	-42.4	0.4	.	?	.	32.1
COc1cc(NC(=O)C(C)C)ccc1NC(=O)c1ccco1	17.3	-4.2	.	-1.5	2.7	90.6*
C[C@@H]1CC=CC[C@H](c2ccccc2)NC(=O)[C@@H](Cc2ccccc2)N(C)C(=O)c2ccccc2O1 (mixture of isomers)	.	.	0.0	.	.	.
Nc1nc2ccc(C(=O)Nc3ccc(N4CCOCC4)cc3)cc2s1	51.4*	-1.2	0.6	9.5	0.6	5.6

Screening data deposited in PubChem by Broad Institute.
